Where “and” joins values, the source holds several entries; their conditions need not be identical. Identical values can stand only once.
How the values were obtained:
L1210 [1] = assay: In vivo median survival time of treated vs untreated mice x 100 against murine L1210 leukemia cells after ip treatment on day 1 after tumor iv transplant; type: functional, Mus musculus
L1210 [2] = assay: In vivo median survival time of treated vs untreated mice x 100 against murine L1210 leukemia cells after iv treatment on day 1 after tumor iv transplant; type: functional, Mus musculus
L1210 [3] = assay: In vitro antitumor activity evaluated against L1210 murine leukemia cell line; type: functional, cell-based; settings: Mus musculus
Outline: (§1)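 L1210 murine leukemia cells and their doxorubicin-resistant and tallimustine-resistant sublines were grown as stationary suspension in RPMI 1640 with 10% fetal calf serum, 2 mM L-glutamine, β-mercaptoethanol and antibiotics. Compounds were dissolved in DMSO at 1 mg/mL (stock) and diluted in medium. Exponentially growing cells were exposed continuously for 48 h, and survivors were counted electronically. IC50 (cell number reduced to 50% of untreated control) was taken from dose-response curves. Duplicate cultures were used, with vehicle controls.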

L1210 [4] = assay: In vivo optimal nontoxic dose against murine L1210 leukemia cells after ip treatment on day 1 after tumor ip transplant; type: functional, Mus musculus
Outline: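 L1210 leukemia cells (10^5/mouse) were implanted ip or iv in female mice, 10 per group. Compounds were made fresh in 10% Tween 80/90% saline and given ip or iv on day 1 after implant, over a dose-response range. […] Toxicity was judged by gross autopsy and weight loss.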

L1210 [5] = assay: In vivo optimal nontoxic dose against murine L1210 leukemia cells after i.v. administration day 1 after tumor i.v. inoculation.
L1210 [6] = assay: Inhibition of growth in L1210 leukemia cells resistant to doxorubicin(DX).; type: functional, cell-based; settings: Mus musculus; outline: as §1
Estrogen receptor = Estrogen receptor (Homo sapiens, UniProt Q92731+P03372); assay: Tested for 50% inhibition of generation of Human estrogen receptor polymerase chain reaction(PCR) products; type: protein assay
L1210 [7] = assay: Inhibition of growth in L1210 leukemia cells resistant to Tallimustine.; type: functional, cell-based; settings: Mus musculus; outline: as §1
L1210 [8] = assay: Ratio between IC50 value on resistant cells and sensitive cells; type: functional, Mus musculus; parameters: reference not given here
Outline: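 Murine L1210 leukemia cells, parental and doxorubicin- or tallimustine-resistant sublines, were grown in stationary suspension in RPMI 1640 with 10% FCS, 2 mM glutamine, […] and antibiotics. Exponentially growing cells were exposed continuously for 48 h to graded concentrations from a 1 mg/mL DMSO stock, and survivors were counted electronically. IC50 came from dose-response curves, with duplicate cultures and at least two repeats. RI was the IC50 on resistant cells divided by the IC50 on sensitive cells.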

[9] = Resistance index(RI) = Ratio between IC50 value on resistant cells and sensitive cells; type: functional
Outline: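 L1210/DX (doxorubicin-resistant), L1210/tallimustine-resistant and parental L1210 cells grown as stationary suspension in RPMI 1640 with 10% FCS. Compounds from 1 mg/mL DMSO stock, diluted in medium. Exponentially growing cells exposed continuously for 48 h, with duplicate cultures per concentration and vehicle controls. Survivors counted electronically; IC50 taken from dose-response curves. RI = resistant-line IC50 / parental L1210 IC50.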

## Cl.Cn1cc(NC(=O)c2cc(NC(=O)c3cc(N(CCCl)CCCl)cn3C)cn2C)cc1C(=O)NCCC(=N)N
L1210 [1]
  T/C: 138%
L1210 [2]
  T/C: 117%
L1210 [3]
  IC50: 3.9 nM
L1210 [4]
  Optimal dose: 1.6 mg/kg
L1210 [5]
  Optimal dose: 0.78 mg/kg

## C=C(Br)C(=O)Nc1cc(C(=O)Nc2cc(C(=O)Nc3cc(C(=O)Nc4cc(C(=O)NCCC(=N)N)n(C)c4)n(C)c3)n(C)c2)n(C)c1.Cl
L1210 [1]
  T/C: 725%
L1210 [2]
  T/C: 200%
L1210 [6]
  IC50: 0.42 nM
L1210 [4]
  Optimal dose: 3.1 mg/kg
L1210 [5]
  Optimal dose: 1.6 mg/kg

## Cl.Cn1cc(NC(=O)c2cc(NC(=O)c3cc(NC(=O)c4ccc(N(CCCl)CCCl)cc4)cn3C)cn2C)cc1C(=O)NCCC(=N)N [TALLIMUSTINE CHLORIDE]
L1210 [2]
  T/C: 133%
L1210 [4]
  Optimal dose: 3.1 mg/kg
L1210 [5]
  Optimal dose: 3.1 mg/kg

## Cl.Cn1cc(NC(=O)c2cc(NC(=O)c3cc(NC(=O)/C=C/c4ccc(N(CCCl)CCCl)cc4)cn3C)cn2C)cc1C(=O)NCCC(=N)N
L1210 [2]
  T/C: 267%
L1210 [5]
  Optimal dose: 6.2 mg/kg

## Cl.Cn1cc(NC(=O)c2cc(NC(=O)c3cc(NC(=O)c4cc5cc(N(CCCl)CCCl)ccc5o4)cn3C)cn2C)cc1C(=O)NCCC(=N)N
Estrogen receptor
  IC50: 3 nM
L1210 [2]
  T/C: 200%
L1210 [7]
  IC50: 1.2 nM
L1210 [6]
  IC50: 0.42 nM
L1210 [3]
  IC50: 3.7 nM
L1210 [8]
  Resistance index: 6.8 and 19
L1210 [5]
  Optimal dose: 0.39 mg/kg

## Cl.Cn1cc(NC(=O)c2cc(NC(=O)c3cc(NC(=O)c4cc5cc(N(CCCl)CCCl)ccc5n4C)cn3C)cn2C)cc1C(=O)NCCC(=N)N
Estrogen receptor
  IC50: 1 nM
L1210 [2]
  T/C: 457%
L1210 [7]
  IC50: 1.2 nM
L1210 [6]
  IC50: 0.42 nM
L1210 [3]
  IC50: 14.7 nM
L1210 [8]
  Resistance index: 6.8 and 19
L1210 [5]
  Optimal dose: 1.6 mg/kg

## Cl.Cn1cc(NC(=O)c2cc(NC(=O)c3cc(NC(=O)c4cc(NC(=O)c5ccc(N(CCCl)CCCl)cc5)nn4C)cn3C)cn2C)cc1C(=O)NCCC(=N)N
L1210 [1]
  T/C: 144%
L1210 [7]
  IC50: 10.4 nM
L1210 [6]
  IC50: 0.42 nM
L1210 [3]
  IC50: 34.5 nM
L1210 [4]
  Optimal dose: 3.1 mg/kg
L1210 [8]
  Resistance index: 326.2 and 302.3

## Cn1cc(NC(=O)c2cc(NC(=O)c3cc(NC(=O)c4cc(NC=O)cn4C)cn3C)cn2C)cc1C(=O)NCCC(=N)N
L1210 [7]
  IC50: 1.2 nM
L1210 [6]
  IC50: 0.42 nM

## Cl.Cn1cc(NC(=O)c2cc(NC(=O)c3cc(NC(=O)c4cc5cc(NC(=O)c6ccc(N(CCCl)CCCl)cc6)ccc5n4C)cn3C)cn2C)cc1C(=O)NCCC(=N)N
Estrogen receptor
  IC50: 5 nM
L1210 [2]
  T/C: 183%
L1210 [7]
  IC50: 1.2 nM
L1210 [6]
  IC50: 0.42 nM
L1210 [3]
  IC50: 61.7 nM
[9]
  Resistance index: 6.8 and 19
L1210 [5]
  Optimal dose: 25 mg/kg

## C=C(Br)C(=O)Nc1cc(C(=O)Nc2cc(C(=O)Nc3cc(C(=O)Nc4cc(C(=O)NCCC(=N)N)n(C)c4)n(C)c3)n(C)c2)n(C)n1.Cl
L1210 [1]
  T/C: 200%
L1210 [6]
  IC50: 0.42 nM
L1210 [3]
  IC50: 13.3 nM
L1210 [4]
  Optimal dose: 6.2 mg/kg

## Cl.Cn1cc(NC(=O)c2cc(NC(=O)c3cc(NC(=O)c4cc5cc(NC(=O)c6ccc(N(CCCl)CCCl)cc6)ccc5o4)cn3C)cn2C)cc1C(=O)NCCC(=N)N
L1210 [2]
  T/C: 150%
L1210 [7]
  IC50: 1.2 nM
L1210 [6]
  IC50: 0.42 nM
L1210 [3]
  IC50: 43.5 nM
L1210 [8]
  Resistance index: 6.8 and 19
L1210 [5]
  Optimal dose: 6.2 mg/kg

## Cl.Cn1cc(NC(=O)c2cc(NC(=O)c3cc(NC(=O)c4cc5cc(N(CCCl)CCCl)ccc5[nH]4)cn3C)cn2C)cc1C(=O)NCCC(=N)N
Estrogen receptor
  IC50: 1 nM
L1210 [2]
  T/C: 174%
L1210 [7]
  IC50: 1.2 nM
L1210 [6]
  IC50: 0.42 nM
L1210 [3]
  IC50: 8 nM
L1210 [8]
  Resistance index: 6.8 and 19
L1210 [5]
  Optimal dose: 0.39 mg/kg

## C=C(Br)C(=O)Nc1ccc2c(c1)cc(C(=O)Nc1cc(C(=O)Nc3cc(C(=O)Nc4cc(C(=O)NCCC(=N)N)n(C)c4)n(C)c3)n(C)c1)n2C.Cl
L1210 [2]
  T/C: 192%
L1210 [7]
  IC50: 150 nM
L1210 [6]
  IC50: 43 nM
L1210 [3]
  IC50: 2.4 nM
L1210 [5]
  Optimal dose: 6.2 mg/kg

## Cn1cc(NC(=O)c2cc(NC(=O)c3cc(NC=O)cn3C)cn2C)cc1C(=O)NCCC(=N)N [STALLIMYCIN]
Estrogen receptor
  IC50: 20 nM
L1210 [7]
  IC50: 142000 nM
L1210 [6]
  IC50: 459000 nM
L1210 [3]
  IC50: 10100 nM

## C=C(Br)C(=O)Nc1cc(C(=O)Nc2cc(C(=O)Nc3cc(C(=O)NCCC(=N)N)n(C)c3)n(C)c2)n(C)c1.Cl
L1210 [7]
  IC50: 1.2 nM
L1210 [8]
  Resistance index: 68 and 156

## Cl.Cn1cc(NC(=O)c2cc(NC(=O)c3cc(NC(=O)c4nc(NC(=O)c5ccc(N(CCCl)CCCl)cc5)cn4C)cn3C)cn2C)cc1C(=O)NCCC(=N)N
L1210 [1]
  T/C: 125%
L1210 [7]
  IC50: 5 nM
L1210 [6]
  IC50: 0.42 nM
L1210 [3]
  IC50: 2370 nM
L1210 [8]
  Resistance index: 2 and 2.1

## Cl.Cn1cc(NC(=O)c2cc(NC(=O)c3cc(NC(=O)c4nc5cc(NC(=O)c6ccc(N(CCCl)CCCl)cc6)ccc5[nH]4)cn3C)cn2C)cc1C(=O)NCCC(=N)N
Estrogen receptor
  IC50: 5 nM
L1210 [7]
  IC50: 1.2 nM
L1210 [6]
  IC50: 0.42 nM
L1210 [3]
  IC50: 1420 nM
L1210 [8]
  Resistance index: 6.8 and 19

## Cl.Cn1cc(NC(=O)c2cc(NC(=O)c3cc(NC(=O)c4cc5cc(NC(=O)c6ccc(N(CCCl)CCCl)cc6)ccc5[nH]4)cn3C)cn2C)cc1C(=O)NCCC(=N)N
Estrogen receptor
  IC50: 7.5 nM
L1210 [2]
  T/C: 163%
L1210 [7]
  IC50: 0.88 nM
L1210 [6]
  IC50: 0.54 nM
L1210 [3]
  IC50: 95.3 nM
L1210 [8]
  Resistance index: 5.7 and 9.2
L1210 [5]
  Optimal dose: 3.1 mg/kg

## C=C(Br)C(=O)Nc1ccc2oc(C(=O)Nc3cc(C(=O)Nc4cc(C(=O)Nc5cc(C(=O)NCCC(=N)N)n(C)c5)n(C)c4)n(C)c3)cc2c1.Cl
L1210 [2]
  T/C: 117%
L1210 [7]
  IC50: 210 nM
L1210 [6]
  IC50: 39 nM
L1210 [3]
  IC50: 6.1 nM
L1210 [5]
  Optimal dose: 0.78 mg/kg

## Cl.Cn1cc(NC(=O)c2cc(NC(=O)c3cc(NC(=O)c4cc(NC(=O)c5ccc(N(CCCl)CCCl)cc5)cn4C)cn3C)cn2C)cc1C(=O)NCCC(=N)N
L1210 [7]
  IC50: 1.2 nM
L1210 [8]
  Resistance index: 19
L1210 [5]
  Optimal dose: 0.4 mg/kg

## C=C(Br)C(=O)Nc1cn(C)c(C(=O)Nc2cc(C(=O)Nc3cc(C(=O)Nc4cc(C(=O)NCCC(=N)N)n(C)c4)n(C)c3)n(C)c2)n1.Cl
L1210 [1]
  T/C: 163%
L1210 [7]
  IC50: 1.2 nM
L1210 [6]
  IC50: 0.42 nM
L1210 [3]
  IC50: 46.9 nM
L1210 [4]
  Optimal dose: 6.2 mg/kg
L1210 [8]
  Resistance index: 15.5 and 13.9

## Cl.Cn1cc(NC(=O)c2cc(NC(=O)c3cc(NC(=O)c4cc(N(CCCl)CCCl)cn4C)cn3C)cn2C)cc1C(=O)NCCC(=N)N
L1210 [1]
  T/C: 188%
L1210 [2]
  T/C: 133%
L1210 [3]
  IC50: 0.081 nM
L1210 [4]
  Optimal dose: 0.39 mg/kg
L1210 [5]
  Optimal dose: 0.39 mg/kg

## C=C(Br)C(=O)Nc1ccc2c(c1)cc(C(=O)Nc1cc(C(=O)Nc3cc(C(=O)NCCC(=N)N)n(C)c3)n(C)c1)n2C.Cl
L1210 [2]
  T/C: 133%
L1210 [7]
  IC50: 150 nM
L1210 [6]
  IC50: 41 nM
L1210 [3]
  IC50: 15.3 nM
L1210 [5]
  Optimal dose: 3.1 mg/kg

## C=C(Br)C(=O)Nc1ccc2[nH]c(C(=O)Nc3cc(C(=O)Nc4cc(C(=O)Nc5cc(C(=O)NCCC(=N)N)n(C)c5)n(C)c4)n(C)c3)cc2c1.Cl
L1210 [2]
  T/C: 213%
L1210 [7]
  IC50: 140 nM
L1210 [6]
  IC50: 36 nM
L1210 [3]
  IC50: 4.1 nM
L1210 [5]
  Optimal dose: 12.5 mg/kg

Reference: ChEMBL document CHEMBL1133770, “Synthesis and antitumor activity of new benzoheterocyclic derivatives of distamycin A” (J Med Chem, 2000)
